# Assay outcomes (PubChem BioAssay)
# Rows were chosen to be rich in hits. Some 3.5% of all compounds tested hit in one or more screens of this group.
# MrgX1 allo act: allosterically activates human MrgX1 receptor signaling | MrgX1-HEK293, Fluo-4 calcium flux, FDSS; hits give high values | B-score at 10 µM | 0.63% of 310,000 active | AID 588675;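 active = plate-corrected calcium response at least 3 library SD above typical, normal starting fluorescence, not activating the receptor alone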;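 note: compound read alongside a low EC10 to EC30 dose of BAM8-22 agonist; peak minus trough fluorescence over baseline measured at the second addition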
# Target sequence (Q96LB2 whole entry, looked up): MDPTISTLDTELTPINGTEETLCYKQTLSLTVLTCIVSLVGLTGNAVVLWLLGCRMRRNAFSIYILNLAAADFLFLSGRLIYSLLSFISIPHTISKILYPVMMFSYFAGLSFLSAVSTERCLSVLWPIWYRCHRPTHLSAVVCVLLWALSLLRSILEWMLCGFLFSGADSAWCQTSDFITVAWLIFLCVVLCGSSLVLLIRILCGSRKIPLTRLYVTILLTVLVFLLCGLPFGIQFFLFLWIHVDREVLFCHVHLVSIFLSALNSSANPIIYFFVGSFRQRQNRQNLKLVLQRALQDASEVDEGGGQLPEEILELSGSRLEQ
# RGS4 block: inhibitors of human RGS4; P49798; HEK293 M3R/RGS4 inducible, Fluo-4 calcium flux; hits give high values; triggered by carbachol at its EC20; B-score at 10 µM; 0.45% of 310,000 active; AID 463165;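 active = B-score, a plate-corrected calcium signal, over three deviations above library mean, with baseline fluorescence within five deviations of library mean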;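 note: RGS4 expression induced by doxycycline in cells with stable M3 receptor; B-score is computed from the integrated fluorescence ratio over baseline after carbachol; higher B-score means a larger calcium signal and so more RGS4 inhibition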
# Target sequence (P49798 whole entry, looked up): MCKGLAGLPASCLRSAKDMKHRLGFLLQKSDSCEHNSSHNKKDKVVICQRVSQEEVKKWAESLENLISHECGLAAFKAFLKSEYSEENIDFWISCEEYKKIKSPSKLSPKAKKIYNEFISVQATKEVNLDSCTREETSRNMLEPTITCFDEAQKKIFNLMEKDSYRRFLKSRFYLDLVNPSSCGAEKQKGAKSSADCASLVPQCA
# MrgX1 ag: human MrgX1 receptor agonism, primary screen. AID 588627. B-score at 10 µM. Q96LB2. MrgX1-HEK293 cells, Fluo-4 calcium fluorescence, agonist mode; hits give high values. 0.44% of 310,000 active;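 active = calcium response B-score plate-corrected fluorescence ratio at least 3 library SD, with starting fluorescence B-score inside 5 SD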
#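 Material: MrgX1-expressing HEK293 cells / Dosing: compound as first of three additions / Incubation: overnight seeding, then 1 h dark dye loading / Signal: Fluo-4 NW calcium fluorescence / Evaluation: B-scored fluorescence response ratio / Benchmarks: positive and negative control wells on each plate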
# RGS4 pot: RGS4 potentiation or activation; HEK293 M3R/inducible RGS4, carbachol calcium flux Fluo4; hits give low values; B-score at 10 µM; 0.92% of 310,000 active;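 active = B-score of the integrated calcium signal more than 4 SD below the library mean, with starting fluorescence not abnormally high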;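 note: negative B-score means reduced calcium response which marks RGS4 activation or potentiation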
#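 test system = HEK293 cells with stable M3R and inducible RGS4 | schedule = recording 10 s baseline at 1 Hz, 100 s post-agonist | technique = Fluo4-AM (2 µM) calcium-flux fluorescence, kinetic read | measure = Agonist-evoked peak-minus-minimum fluorescence over baseline, integrated ratio, B score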
# MrgX1 antag: antagonists of human MrgX1 receptor; MRGX1-HEK293 calcium flux, Fluo-4, BAM8-22 antagonism; hits give low values; 1.3% of 310,000 active; Q96LB2; B-score at 10 µM; AID 588676;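 active = calcium-response B-score plate-corrected more than 3 library SD below zero, starting fluorescence within 5 deviations, no agonist response on first addition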;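 note: peak minus trough fluorescence over baseline after final BAM8-22 challenge near maximal dose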
# Starred values were filed as active, the others as inactive; i = inactive; . = no result shown.
SMILES,MrgX1 allo act,RGS4 block,MrgX1 ag,RGS4 pot,MrgX1 antag
Clc1ccc2c(c1)CCc1cccnc1C2=C1CCNCC1,i,i,i,-7.15*,i
CCCN(CCC)C1=N/C(=C\c2ccco2)C(=O)N1c1ccccc1,6.89*,i,i,i,i
Cc1nc(NS(=O)(=O)c2ccccc2)sc1C(C)(C)C,i,i,i,i,i
CS(=O)(=O)N(CC(=O)Nc1ccc(F)c(F)c1)c1cccc([N+](=O)[O-])c1,8.55*,i,i,i,i
Cc1n[nH]c(C)c1S(=O)(=O)N1CCC(C(=O)Nc2cccc(F)c2)CC1,i,i,i,i,i
O=C(c1c(F)cccc1F)N1CCCc2ccccc21,i,i,i,i,i
Cc1ccc(C)c(/C=N/Nc2nc3ccccc3c(=O)n2O)c1,i,i,i,i,i
CCN(CC)CCCNC(=O)C1CCN(C(=O)c2cc3sccc3n2Cc2ccc(F)cc2)CC1,i,i,i,i,-5.96*
O=C1N/C(=N/S(=O)(=O)c2ccccc2)S/C1=C/c1cccnc1,i,i,i,i,i
Cc1onc(-c2cccc(Cl)c2Cl)c1C(=O)O/N=C(\N)c1ccc([N+](=O)[O-])o1,i,i,i,-8.7*,i
CCc1ccc(C2=CC(c3cc(Br)ccc3F)n3ncnc3N2)cc1 (stereo not given),11*,.,i,.,i
O=C(Cc1cccs1)NNC(=O)c1ccc(F)cc1,i,i,i,i,i
CC(C)c1ccccc1NC(=O)CNCCOc1ccccc1F,i,i,i,-7.15*,i
O=C(NC(=S)Nc1ccccc1Cl)c1ccco1,i,i,i,i,i
COc1ccc(-c2nc(C(F)(F)F)c(OC)o2)cc1OC,i,i,i,i,i
Cc1cccc(NC(=O)CSCC(=O)Nc2cccc3ncccc23)c1,i,i,i,i,i
C/C(=N\NC(=O)CNC(=O)c1ccccc1F)c1ccco1,i,i,i,i,i
CC1=C(C(=O)OC2CCCCC2)C(c2ccccc2Br)NC(=O)N1 (stereo not given),i,i,i,i,i
CC(C(=O)Nc1ccccc1C(=O)O)n1c(C(F)(F)F)nc2ccccc21 (stereo not given),i,i,i,i,i
O=C1NN(c2ccc(Cl)c(Cl)c2)C(=O)/C1=C/c1cccc(OC(=O)c2cccs2)c1,i,25.4*,i,i,i
Cn1c(=O)c2c(nc(SCCN3CCCCC3)n2Cc2ccc(Cl)cc2)n(C)c1=O,i,i,i,-6.97*,i
CCC(C(=O)OCC(=O)Nc1ccc(SC(F)F)cc1)c1ccccc1 (stereo not given),.,i,.,i,.
COCCNC(=O)C(=O)N/N=C(\C)CC(=O)Nc1ccc(Cl)cc1Cl,i,i,i,i,-6.41*
O=c1oc2ccccc2cc1-c1cn2ccccc2n1,i,i,26.6*,i,i
Cc1ccc(/C=C2\Oc3c(ccc(O)c3CN3CCN(C)CC3)C2=O)cc1,i,i,i,-9.6*,i
SMILES,MrgX1 allo act,RGS4 block,MrgX1 ag,RGS4 pot,MrgX1 antag
COc1ccc(Cc2nc3ccc(C(=O)NC(C)Cc4ncccc4C)cc3o2)cc1OC (stereo not given),i,i,i,-6.95*,i
COC(=O)CNC(=O)Cn1nc(C)c([N+](=O)[O-])c1C,11.7*,i,i,i,i
CCCOC(=O)c1c(-c2ccc(OC)cc2)oc2ccc(-c3ccc(OC)nc3)cc12,i,i,i,i,-8.26*
COc1cc(/C=C(\C#N)C(=O)NCCc2ccccc2)cc(OC)c1O,7.27*,i,i,i,i
COc1cc(OC)c(/C=C2\SC(=O)N(CC(=O)Nc3ccccc3F)C2=O)c(OC)c1,i,i,i,i,i
O=C(NC(=S)N(CCc1ccccc1)CCc1ccccc1)c1ccco1,i,i,i,i,i
CCOC(=O)N1CCc2c(sc3c2c(=O)n(Cc2ccccc2)c(=O)n3CC(=O)NCC2CCCO2)C1 (stereo not given),i,i,i,i,i
Cc1ccc(/C=C2/C(=O)ON=C2c2ccccc2)o1,i,i,42.6*,i,i
CC(C)CC(=O)O/N=C1\C(=O)N(Cc2ccc(Cl)cc2)c2ccc([N+](=O)[O-])cc21,i,6.38*,i,i,i
COc1ccccc1NC(=O)CCC(=O)N(Cc1ccc(OC)c(OC)c1)c1nccs1,i,i,i,i,-7.38*
COc1ccccc1CNC(=O)CN(c1ccc(C)cc1)S(=O)(=O)c1c(C)nn(C)c1C,i,i,i,i,i
O=C(NCCc1ccccc1)c1cnc2n(c1=O)CCS2,i,i,i,i,i
O=C(CSc1nnc(Cc2ccc3c(c2)OCO3)n1C1CCCCC1)NC1CCCC1,i,i,i,i,i
COc1ccc(C(=O)c2c(NC(C)=O)sc3c2CCN(C(=O)OC(C)(C)C)C3)cc1,i,i,i,i,i
CN(C)CCCN1C(=O)c2cccc3c([N+](=O)[O-])ccc(c23)C1=O,i,.,i,.,-9.42*
COc1ccc(-n2c(-c3ccc(Br)cc3)c[n+]3c2CCC3)cc1,i,i,i,-7.21*,i
COc1ccc(Oc2nc(Oc3ccc(OC)cc3)nc(Oc3ccc(OC)cc3)n2)cc1,i,i,i,i,-6.5*
CCOC(=O)Cc1csc(NC(=O)Nc2ccc(Cl)cc2)n1,i,i,i,i,i
CN(CC(=O)Nc1cccc(F)c1)C(=O)c1cc(-c2ccccc2)nc2ccccc12,i,i,i,i,i
C=CC[n+]1c(-c2ccccc2)csc1NC(C)(C)C,i,i,i,i,-4.94*
CSc1ccc(N=Nc2c(C)[nH]n(C)c2=O)cc1,i,i,i,i,i
O=C1/C(=C/c2ccco2)CCC1C1CCCC1 (stereo not given),i,i,i,i,i
